In paper PMC8268672 (Bioorganic Chemistry, 2021):
Values after ≈ are worked out from the molar mass of the structure shown.

What was measured:
Format in all cases: cell-based
[1] = system: Staphylococcus aureus (ATCC 29213); experiment: Agar disk diffusion, inhibition zone; conditions: 100 µg/8 mm disc, triplicate, mean ± SD
Procedure, shortened: (§1)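 Agar disk diffusion on Mueller-Hinton agar plates seeded with a standard bacterial suspension. Test compound stock in DMSO, diluted with distilled water; 8 mm sterile filter-paper discs soaked in the solution. Ampicillin was the reference. Plates incubated at 35 °C for 24 h, in triplicate. Read-out is the average inhibition-zone diameter (mm) around each disc.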

[2] = system: Staphylococcus aureus (ATCC 29213); experiment: MIC, broth microdilution; conditions: ATCC29213, read-out: Minimum inhibitory concentration (MIC), SA
Procedure, shortened: (§2)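 Antibacterial MICs by CLSI broth microdilution in Mueller-Hinton broth. Test compounds and standard drugs are serially diluted two-fold from 512 to 0.25. The bacterial broth culture is grown 2-6 h to a 0.5 McFarland turbidity, then adjusted with sterile solution to the final inoculum.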

[3] = system: Escherichia coli (ATCC 8739); experiment: MIC, broth microdilution; conditions: ATCC8739, read-out: Minimum inhibitory concentration (MIC), EC
Procedure, shortened: (§3)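 Broth microdilution per CLSI in Mueller-Hinton broth, using two-fold serial dilutions of test compound and reference drugs from 512 to 0.25. Bacterial broth cultures were grown 2-6 h to 0.5 McFarland turbidity, then diluted with sterile solution to the final inoculum. MIC is reported in µg/mL.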

[4] = system: Lactobacillus casei (NCIM-2651); experiment: Agar disk diffusion, inhibition zone; conditions: 100 µg/8 mm disc, triplicate, mean ± SD
[5] = system: Pseudomonas aeruginosa (MCCB 0035); experiment: MIC, broth microdilution; conditions: read-out: Minimum inhibitory concentration (MIC), PA
Procedure, shortened: as §3

[6] = system: Bacillus cereus (NCIM-2458); experiment: Agar disk diffusion, inhibition zone; conditions: 100 µg/8 mm disc, triplicate, mean ± SD
[7] = system: Cryptococcus neoformans (ATCC 9011); experiment: MIC, broth microdilution; conditions: ATCC9011, read-out: Minimum inhibitory concentration (MIC), CN
Procedure, shortened: (§4)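 Antifungal MICs by CLSI broth microdilution in Sabouraud liquid medium. Test compounds and standard drugs are serially diluted two-fold from 512 to 0.25. The fungal broth culture is grown 24 h at 35 °C to a 0.5 McFarland turbidity, then adjusted with sterile solution to the final inoculum.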

[8] = system: Klebsiella aerogenes (NCIM-2098); experiment: Agar disk diffusion, inhibition zone; conditions: 100 µg/8 mm disc, triplicate, mean ± SD
[9] = system: Bacillus cereus (NCIM-2458); experiment: MIC, broth microdilution; conditions: NCIM2458, read-out: Minimum inhibitory concentration (MIC), BC
Procedure, shortened: as §3

[10] = system: Aspergillus fumigatus (NCIM 2081); experiment: MIC, broth microdilution; conditions: NCIM2081, read-out: Minimum inhibitory concentration (MIC), AF
Procedure, shortened: as §4

[11] = system: Klebsiella aerogenes (NCIM-2098); experiment: MIC, broth microdilution; conditions: NCIM2098, read-out: Minimum inhibitory concentration (MIC), KA
Procedure, shortened: as §2

[12] = system: Escherichia coli (ATCC 8739); experiment: Agar disk diffusion, inhibition zone; conditions: 100 µg/8 mm disc, triplicate, mean ± SD
Procedure, shortened: as §1

[13] = system: Aspergillus niger (NCIM 2191); experiment: Agar disk diffusion, inhibition zone; conditions: 100 µg/8 mm disc, triplicate, mean ± SD
Procedure, shortened: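 For the fungal strain, discs soaked in test compound solution (DMSO stock diluted with distilled water) sat on seeded Mueller-Hinton agar. Clotrimazole was the reference. Incubation ran 48 h at 35 °C, in triplicate. Zone of growth inhibition recorded in mm as the mean diameter around each disc.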

[14] = system: Candida albicans (NCIM 2087); experiment: Agar disk diffusion, inhibition zone; conditions: 100 µg/8 mm disc, triplicate, mean ± SD
[15] = system: Aspergillus niger (NCIM 2191); experiment: MIC, broth microdilution; conditions: NCIM2191, read-out: Minimum inhibitory concentration (MIC), AN
Procedure, shortened: as §4

[16] = system: Aspergillus fumigatus (NCIM 2081); experiment: Agar disk diffusion, inhibition zone; conditions: 100 µg/8 mm disc, triplicate, mean ± SD
[17] = system: Pseudomonas aeruginosa (MCCB 0035); experiment: Agar disk diffusion, inhibition zone; conditions: 100 µg/8 mm disc, triplicate, mean ± SD
[18] = system: Candida albicans (NCIM 2087); experiment: MIC, broth microdilution; conditions: NCIM2087, read-out: Minimum inhibitory concentration (MIC), CA
Procedure, shortened: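 CLSI broth microdilution in Sabouraud liquid medium, with test compound two-fold serially diluted from 512 to 0.25. Fungal broth culture grown 24 h at 35 °C to 0.5 McFarland turbidity, then adjusted with sterile solution to a final […] inoculum. MIC expressed in µg/mL.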

[19] = system: Cryptococcus neoformans (ATCC 9011); experiment: Agar disk diffusion, inhibition zone; conditions: 100 µg/8 mm disc, triplicate, mean ± SD
[20] = system: Streptococcus pneumonia (ATCC 49619); experiment: Agar disk diffusion, inhibition zone; conditions: 100 µg/8 mm disc, triplicate, mean ± SD
[21] = system: Salmonella typhimurium (NCIM-2501); experiment: Agar disk diffusion, inhibition zone; conditions: 100 µg/8 mm disc, triplicate, mean ± SD

MIC [2] [µg/mL]	MIC [3] [µg/mL]	MIC [5] [µg/mL]	MIC [7] [µg/mL]	MIC [9] [µg/mL]	MIC [10] [µg/mL]	MIC [11] [µg/mL]	MIC [15] [µg/mL]	MIC [18] [µg/mL]	SMILES	Diameter of growth inhibition zone, SA [1] [mm]	Diameter of growth inhibition zone, LC [4] [mm]	Diameter of growth inhibition zone, BC [6] [mm]	Diameter of growth inhibition zone, KA [8] [mm]	Diameter of growth inhibition zone, EC [12] [mm]	Diameter of growth inhibition zone, AN [13] [mm]	Diameter of growth inhibition zone, CA [14] [mm]	Diameter of growth inhibition zone, AF [16] [mm]	Diameter of growth inhibition zone, PA [17] [mm]	Diameter of growth inhibition zone, CN [19] [mm]	Diameter of growth inhibition zone, SP [20] [mm]	other results
64 (≈ 184 µM)	64 (≈ 184 µM)	64 (≈ 184 µM)	128 (≈ 368 µM)	128 (≈ 368 µM)	128 (≈ 368 µM)	128 (≈ 368 µM)	64 (≈ 184 µM)	64 (≈ 184 µM)	Cc1ccc(S(=O)(=O)N2C(=O)CSC2c2ccccc2C)cc1 (stereo not drawn) [5r, 2-(2-Methylphenyl)-3-[(4-methylphenyl)sulfonyl]-1,3-thiazolidin-4-one]	14 ± 1.1	10 ± 0.7	08 ± 0.4	08 ± 0.3	15 ± 0.69	9.8 ± 0.9	10 ± 0.6	9.6 ± 0.9	16 ± 1.9	11 ± 0.7	08 ± 0.8	Diameter of growth inhibition zone, ST [21]: 08 ± 0.6 mm
64 (≈ 184 µM)	64 (≈ 184 µM)	128 (≈ 368 µM)	> 256	> 256	64 (≈ 184 µM)	> 256	128 (≈ 368 µM)	128 (≈ 368 µM)	Cc1ccc(C2SCC(=O)N2S(=O)(=O)c2ccc(C)cc2)cc1 (stereo not drawn) [5t, 2-(4-Methylphenyl)-3-[(4-methylphenyl)sulfonyl]-1,3-thiazolidin-4-one]	12 ± 1.9	08 ± 0.5	07 ± 0.84	07 ± 0.6	12 ± 1.2	9.5 ± 0.9	9.8 ± 0.23	09 ± 1.5	11 ± 0.65	10 ± 0.9	07 ± 0.7	Diameter of growth inhibition zone, ST [21]: 07 ± 0.7 mm
2 (≈ 5.72 µM)	1 (≈ 2.86 µM)	4 (≈ 11.4 µM)	–	4 (≈ 11.4 µM)	–	8 (≈ 22.9 µM)	–	–	CC1(C)S[C@@H]2[C@H](NC(=O)[C@H](N)c3ccccc3)C(=O)N2[C@H]1C(=O)O [AA, Ampicillin, reference compound]	21	20	19	17	18	–	–	–	17	–	17	Diameter of growth inhibition zone, ST [21]: 18 mm
16 (≈ 38.8 µM)	4 (≈ 9.7 µM)	4 (≈ 9.7 µM)	32 (≈ 77.6 µM)	32 (≈ 77.6 µM)	16 (≈ 38.8 µM)	8 (≈ 19.4 µM)	32 (≈ 77.6 µM)	16 (≈ 38.8 µM)	Cc1ccc(S(=O)(=O)N2C(=O)CSC2c2ccc(Br)cc2)cc1 (stereo not drawn) [5d, 2-(4-Bromophenyl)-3-[(4-methylphenyl)sulfonyl]-1,3-thiazolidin-4-one]	21 ± 2.3	18 ± 0.44	12 ± 0.4	18 ± 0.3	20 ± 0.9	11.8 ± 0.66	12.9 ± 0.5	9.8 ± 0.5	20 ± 1.1	17 ± 1.0	10 ± 1.6	Diameter of growth inhibition zone, ST [21]: 14 ± 0.6 mm
–	–	–	2 (≈ 5.8 µM)	–	1 (≈ 2.9 µM)	–	16 (≈ 46.4 µM)	4 (≈ 11.6 µM)	Clc1ccccc1C(c1ccccc1)(c1ccccc1)n1ccnc1 [CL, Clotrimazole, reference compound]	–	–	–	–	–	23	24	22	–	19	–	–
128 (≈ 368 µM)	16 (≈ 46 µM)	64 (≈ 184 µM)	128 (≈ 368 µM)	64 (≈ 184 µM)	64 (≈ 184 µM)	128 (≈ 368 µM)	128 (≈ 368 µM)	64 (≈ 184 µM)	Cc1ccc(S(=O)(=O)N2C(=O)CSC2c2cccc(C)c2)cc1 (stereo not drawn) [5s, 2-(3-Methylphenyl)-3-[(4-methylphenyl)sulfonyl]-1,3-thiazolidin-4-one]	13 ± 1.5	10 ± 0.6	10 ± 0.2	08 ± 1.3	17 ± 1.5	9.6 ± 0.63	10 ± 1.1	9.2 ± 1.5	15 ± 0.32	9 ± 0.5	08 ± 0.4	Diameter of growth inhibition zone, ST [21]: 10 ± 0.4 mm
32 (≈ 87 µM)	8 (≈ 21.7 µM)	16 (≈ 43.5 µM)	32 (≈ 87 µM)	32 (≈ 87 µM)	64 (≈ 174 µM)	8 (≈ 21.7 µM)	16 (≈ 43.5 µM)	16 (≈ 43.5 µM)	Cc1ccc(S(=O)(=O)N2C(=O)CSC2c2cccc(Cl)c2)cc1 (stereo not drawn) [5f, 2-(3-Chlorophenyl)-3-[(4-methylphenyl)sulfonyl]-1,3-thiazolidin-4-one]	20 ± 1.2	14 ± 0.6	12 ± 2.2	18 ± 0.23	18 ± 0.23	11.2 ± 0.6	12 ± 0.35	11.8 ± 1.5	18 ± 0.56	10 ± 0.7	18 ± 0.7	Diameter of growth inhibition zone, ST [21]: 14 ± 0.2 mm
32 (≈ 77.6 µM)	16 (≈ 38.8 µM)	32 (≈ 77.6 µM)	128 (≈ 310 µM)	64 (≈ 155 µM)	64 (≈ 155 µM)	64 (≈ 155 µM)	64 (≈ 155 µM)	32 (≈ 77.6 µM)	Cc1ccc(S(=O)(=O)N2C(=O)CSC2c2ccccc2Br)cc1 (stereo not drawn) [5b, 2-(2-Bromophenyl)-3-[(4-methylphenyl)sulfonyl]-1,3-thiazolidin-4-one]	16 ± 1.1	10 ± 0.6	10 ± 0.34	10 ± 0.5	14 ± 0.56	10.8 ± 0.51	11.6 ± 0.65	10 ± 0.9	15 ± 0.93	7.2 ± 0.3	08 ± 0.7	Diameter of growth inhibition zone, ST [21]: 12 ± 0.7 mm
